Results reported in ChEMBL document CHEMBL4041494, “Simple synthesis of endophenazine G and other phenazines and their evaluation as anti-methicillin-resistant Staphylococcus aureus agents” (Eur J Med Chem, 2017).
Converted amounts (≈) assume the structure as drawn. The source made the active and inactive calls. The calls are words filed in the database; no cut-off is given here.

Legend:
[1] = tested on: Staphylococcus aureus; assay: Antibacterial activity against methicillin-resistant Staphylococcus aureus after 24 hrs by broth microdilution assay
[2] = tested on: Staphylococcus aureus; assay: Antibacterial activity against methicillin-resistant Staphylococcus aureus LAC JE2 after 24 hrs by broth microdilution assay; type: functional; details: LAC JE2, 24 h
Procedure, shortened: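 Broth microdilution per ASM Clinical Microbiology Procedures Handbook (3rd ed.). Compound stock at pH 7, serial 2-fold dilutions in cation-adjusted Mueller Hinton II broth with 5% DMSO. Inoculum from direct colony suspension at 0.5 McFarland, 10 ul per well. Static incubation at 37°C for 24 h. MIC is the lowest concentration with no visible growth. Vancomycin positive control, medium-only negative control.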

[3] = species: Equus caballus; assay: Induction of equine heart cytochrome-c reduction at 25 to 100 uM measured for 900 sec at 30 sec time interval in presence of NADPH by photospectrometric method; type: functional
Procedure, shortened: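 Compound stock 10 mM in 95% DMSO/5% 0.1 M NaOH, diluted in DPBS to 200 μM and serially diluted, keeping 5% DMSO/NaOH. NADPH 100 μM, then cytochrome c 20 μM added. Absorbance at 550 nm read, with 700 nm as baseline correction. Controls: cyt-c alone, cyt-c plus NADPH, and buffer alone.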

[4] = tested on: Staphylococcus aureus; assay: Induction of membrane disruption in methicillin-resistant Staphylococcus aureus LAC JE2 at 1 to 10 times MIC measured at 15 mins interval for 4 hrs by propidium iodide staining based fluorescence assay; type: functional
Procedure, shortened: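 S. aureus JE2 resuspended in PBS to OD600 1.0 and treated with 1X, 2X or 10X MIC. Propidium iodide fluorescence (RFU) read in a plate reader every 15 min for 4 h.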

[5] = tested on: HaCaT; assay: Cytotoxicity against human HaCaT cells assessed as reduction in cell viability by CellTiter blue assay; type: cell-based
Procedure, shortened: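 HaCaT keratinocytes. Compound dissolved in 2:3 NaOH (0.01 M)/DMSO, diluted in DMEM with 10% FBS and 1% penicillin-streptomycin to 4 mM top concentration (3% DMSO), then serially diluted in DMEM. Viability read by CellTiter-Blue, following resazurin absorbance change on a spectrophotometer. Absorbance plotted against concentration and IC50 calculated.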

[6] = tested on: Staphylococcus aureus; assay: Bacteriostatic activity against methicillin-resistant Staphylococcus aureus LAC JE2 at 10 times MIC by serial dilution method; type: functional
Procedure, shortened: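 Overnight culture diluted 1:1000 into fresh CAMHB and grown 2 h at 37°C with agitation. 1-ml aliquots then treated with 10X MIC of compound. Samples taken every 2 h, and viability counted by serial dilution and plating on tryptic soy agar.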

[7] = Induction of ROS generation at 0.11 to 0.55 mM measured for 500 sec at 30 sec time interval in presence of NADPH by ABDA staining based photospectrometric method
Procedure, shortened: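 Compound 10 mM in 95% DMSO/5% 0.1 M NaOH, serially diluted keeping 5% DMSO/NaOH in DPBS. NADPH 100 μM and ABDA 5 μM final added. Superoxide followed as ABDA decay at 479 nm. Triplicate per concentration. Controls: ABDA alone in buffer, and buffer alone.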

[8] = tested on: Staphylococcus aureus; assay: Induction of membrane disruption in methicillin-resistant Staphylococcus aureus LAC JE2 at 1 to 10 times MIC by propidium iodide staining based confocal microscopic method; type: functional
[9] = Induction of ROS generation by HPF staining based flow cytometry

SMILES	MIC [2] [µg/mL]	other results
NC(=O)c1cccc2nc3ccccc3nc12	–	MIC [1]: 64 µg/mL (≈ 287 µM)
COC(=O)c1cccc2nc3c(Br)cccc3nc12	> 128	–
CN(C)C(=O)c1cccc2nc3c(/C=C/C(C)(C)O)cccc3nc12	> 128	Activity [3]: Active
CC(C)(O)/C=C/c1cccc2nc3cccc(C(=O)O)c3nc12	32 (≈ 104 µM)	Activity [4]: inactive; IC50 [5]: 306 µM; Activity [6]: Active; Activity [7]: inactive; Activity [3]: Active; Activity [8]: inactive; Activity [9]: inactive
O=C(O)c1cccc2nc3c(Br)cccc3nc12	128 (≈ 422 µM)	–
NC(=O)c1cccc2nc3cccc(F)c3nc12	> 128	–
O=C(O)c1cccc2nc3ccccc3nc12 [PHENAZINE-1-CARBOXYLIC ACID]	–	MIC [1]: 64 µg/mL (≈ 285 µM)
O=C(O)c1cccc2nc3cccc(Br)c3nc12	32 (≈ 106 µM)	IC50 [5]: 345 µM
O=C(O)c1cccc2nc3cccc(F)c3nc12	64 (≈ 264 µM)	–
O=C(O)c1cccc2nc3cccc(Cl)c3nc12	16 (≈ 61.9 µM)	–
COC(=O)c1cccc2nc3cccc(Br)c3nc12	128 (≈ 404 µM)	–
COC(=O)c1cccc2nc3ccccc3nc12	–	MIC [1]: 128 µg/mL (≈ 537 µM)
COC(=O)c1cccc2nc3cccc(C)c3nc12	64 (≈ 254 µM)	–
CN(C)C(=O)c1cccc2nc3cccc(/C=C/C(C)(C)O)c3nc12	> 128	–
CC(C)(O)/C=C/c1cccc2nc3cccc(C#N)c3nc12	128 (≈ 442 µM)	–
COC(=O)c1cccc2nc3cccc(/C=C/C(C)(C)O)c3nc12	128 (≈ 397 µM)	–
CC(C)(O)/C=C/c1cccc2nc3c(C(=O)O)cccc3nc12	128 (≈ 415 µM)	–
CN(C)C(=O)c1cccc2nc3cccc(Br)c3nc12	> 128	–
CS(=O)(=O)NC(=O)c1cccc2nc3cccc(Br)c3nc12	4 (≈ 10.5 µM)	IC50 [5]: 118 µM
CS(=O)(=O)NC(=O)c1cccc2nc3cccc(Cl)c3nc12	2 (≈ 5.96 µM)	Activity [4]: inactive; IC50 [5]: 193 µM; Activity [6]: Active; Activity [7]: inactive; Activity [3]: Active; Activity [8]: inactive; Activity [9]: inactive
Cc1cccc2nc3cccc(C(=O)O)c3nc12	32 (≈ 134 µM)	–
CC(C)(O)CCc1cccc2nc3cccc(C(=O)O)c3nc12	64 (≈ 206 µM)	–
COC(=O)c1cccc2nc3c(/C=C/C(C)(C)O)cccc3nc12	128 (≈ 397 µM)	–
O=C(O)c1cccc2nc3cc(Br)ccc3nc12	64 (≈ 211 µM)	–
N#Cc1cccc2nc3cccc(Br)c3nc12	> 128	–
